Measurements from PMC7557949 (ACS Omega, 2020).
Values after ≈ are worked out from the molar mass of the structure shown.

What was measured:
[1] = system: herpes simplex virus type 1 (HSV-1); assay: Plaque assay, antiviral activity against HSV-1; assay type: cell-based; conditions: for mean % of reduction, herpes simplex virus: nontoxic dose of compound, average of three independent measurements
coxsackievirus B4 (CBV4) = assay: Plaque assay, antiviral activity against CBV4; assay type: cell-based; conditions: nontoxic dose of compound; average of three independent measurements
Summary of the method: (§1)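 Plaque reduction. Nontoxic dilutions of test compound were mixed 1:1 with virus at 1 × 105, 1 × 106 or 1 × 107, for 0.5 h at 37 °C. 10-fold dilutions went onto BGM (CBV4), FRHK4 (HAV HM 175) or Hep-2 (adenovirus 7), with 1 h adsorption at 37 °C. Overlay was 2× DMEM plus 1% agarose. Cells were formalin-fixed and crystal violet-stained, and plaques counted. Triplicate. IC50 is the half-maximal plaque-reduction concentration.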

[2] = system: hepatitis A virus HM 175 (HAV HM 175); assay: Plaque assay, antiviral activity against HAV HM 175; assay type: cell-based; conditions: nontoxic dose of compound; average of three independent measurements
Summary of the method: as §1

[3] = system: ED-43/SG-Feo (VYG) replicon of hepatitis C virus genotype 4a (HCVcc); assay: Antiviral bioassay against ED-43/SG-Feo; assay type: cell-based; conditions: nontoxic dose of compound; average of three independent measurements
Summary of the method: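 Huh 7.5 cells carrying the ED-43/SG-Feo (VYG) HCV genotype 4a subgenomic replicon were treated with the nontoxic dose of test compound. Replicon RNA copies were quantified by TaqMan qRT-PCR, and the result was expressed as percent reduction.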

[4] = system: adenovirus type 7 (HAdV7); assay: Plaque assay, antiviral activity against adenovirus type 7; assay type: cell-based; conditions: nontoxic dose of compound; average of three independent measurements
Summary of the method: as §1

S. aureus (ATCC:6538) [5] = assay: Agar well diffusion, inhibition zone; assay type: cell-based, Staphylococcus aureus; conditions: for zone of inhibition at 15000 µg/mL: Staphylococcus aureus, 24 h, read-out: diameter of the IZ, S. aureus (ATCC:6538)
Summary of the method: (§2)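 Agar well diffusion. Saline inoculum adjusted to McFarland 0.5 ([…]), i.e. OD 0.13 at 625 nm, and swabbed over dried agar. After 15 min drying, 6 mm wells received 100 μL of test compound at 15 mg/mL. Plates incubated at 37 °C; bacterial zones read in mm after 24 h incubation […]. Triplicate, reported as mm ± SD. Gentamicin and ampicillin served as reference drugs.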

S. mutans (ATCC:25175) [6] = assay: Agar well diffusion, inhibition zone; assay type: cell-based; conditions: Streptococcus mutans, 24 h, read-out: diameter of the IZ, S. mutans (ATCC:25175)
Summary of the method: as §2

K. pneumonia (ATCC:4415) = assay: MIC, twofold serial dilution in agar; assay type: cell-based; conditions: Klebsiella pneumoniae, read-out: MIC, K. pneumonia (ATCC:4415)
S. aureus (ATCC:6538) [7] = assay: MIC, twofold serial dilution in agar; assay type: cell-based; conditions: Staphylococcus aureus, read-out: MIC, S. aureus (ATCC:6538)
S. mutans (ATCC:25175) [8] = assay: MIC, twofold serial dilution in agar; assay type: cell-based; conditions: Streptococcus mutans, read-out: MIC, S. mutans (ATCC:25175)
[9] = target: T1, dihydrofolate reductase (DHFR) (Homo sapiens, UniProt P00374); assay: DHFR inhibitor screening assay; assay type: biochemical; conditions: for IC50: IC50 on the DHFR, average of three measurements; for inhibition at 0.01 µg/mL: read-out: percent inhibition of DHFR at 0.01 (μg/mL); for inhibition at 0.1 µg/mL: read-out: percent inhibition of DHFR at 0.1 (μg/mL); for inhibition at 1 µg/mL: read-out: percent inhibition of DHFR at 1 (μg/mL); for inhibition at 10 µg/mL: read-out: percent inhibition of DHFR at 10 (μg/mL)
T1 sequence (P00374 1-187): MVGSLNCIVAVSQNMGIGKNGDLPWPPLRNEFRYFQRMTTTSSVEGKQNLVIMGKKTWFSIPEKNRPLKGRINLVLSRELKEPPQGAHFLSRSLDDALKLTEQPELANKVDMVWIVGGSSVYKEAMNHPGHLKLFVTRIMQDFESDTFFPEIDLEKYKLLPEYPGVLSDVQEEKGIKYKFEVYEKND

E. coli (ATCC:3008) = assay: Agar well diffusion, inhibition zone; assay type: cell-based, Escherichia coli; conditions: 15 mg/mL, 100 μL per well; mm ± SD
Summary of the method: as §2

C. albicans (ATCC:10231) = assay: Agar well diffusion, inhibition zone; assay type: cell-based, Candida albicans; conditions: 15 mg/mL, 100 μL per well; mm ± SD
Summary of the method: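 Fungal plates were poured and agar dried 15 min. 6 mm wells were cut with a sterile borer and filled with 100 μL test compound solution at 15 mg/mL. Inhibition zone diameter (mm) was read after 48 h incubation. Triplicate, reported as mm ± SD.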

[10] = Cytotoxicity test on Vero cell line; assay type: cell-based; conditions: African green monkey, uninfected Vero cells
Summary of the method: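 Test compound was dissolved at 50 mg/mL in DMSO and decontaminated with 100× antimycotic–antibiotic mix. Cells were seeded at 2 × 10^5 cells/mL and grown 24 h at 37 °C, 5% CO2, to monolayers. Bi-fold dilutions in DMEM were applied for 72 h. Read by daily microscopy for morphology and by trypan blue (0.4%) viable counts. CC50 taken as the concentration giving 50% of untreated-cell OD492.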

Hsp90α = Hsp90α (Homo sapiens, UniProt P07900); assay: Hsp90α; assay type: biochemical
Summary of the method: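 AlphaScreen kit assay for Hsp90α C-terminal binding to PPID. Hsp90α was diluted to 1.5 ng/μL in assay buffer and premixed with test compound. The reaction was started with PPID diluted to 10 ng/μL and run 30 min at room temperature. Glutathione acceptor beads were added for 30 min, then streptavidin donor beads for 1 h, and Alpha counts read. Triplicate; percent inhibition calculated against control.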

Sequence of Hsp90α (P07900 535-732 limits assumed): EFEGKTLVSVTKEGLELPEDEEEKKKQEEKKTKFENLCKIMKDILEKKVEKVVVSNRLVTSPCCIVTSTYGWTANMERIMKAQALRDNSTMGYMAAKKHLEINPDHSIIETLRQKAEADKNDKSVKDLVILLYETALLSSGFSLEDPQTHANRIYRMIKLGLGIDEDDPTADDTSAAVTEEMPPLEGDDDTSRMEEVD

Structure (SMILES)	mean % of reduction, herpes simplex virus [1]	mean % of reduction, CBV4 (coxsackievirus B4 (CBV4))	mean % of reduction, HAV HM 175 [2]	mean % of reduction, HCVcc genotype 4 [3]	mean % of reduction, adenovirus type 7 [4]	zone of inhibition at 15000 µg/mL (S. aureus (ATCC:6538) [5])	zone of inhibition at 15000 µg/mL (S. mutans (ATCC:25175) [6])	diameter of the IZ, C. albicans (ATCC:10231) (C. albicans (ATCC:10231))	also measured
CCSC(SCC)=C(C#N)c1nc2ccccc2s1 [3b, 2-(Benzo[d]thiazol-2-yl)-3,3-bis(ethylthio)acrylonitrile]	26.7 ± 0.20%	20.0 ± 0.20%	40.0 ± 0.30%	20.0 ± 0.25%	30.0 ± 0.30%	–	–	–	–
CSc1c(-c2nc3ccccc3s2)c(N)n(NS(=O)(=O)c2ccccc2)c(=O)c1C#N [8a, N-(6-Amino-5-(benzo[d]thiazol-2-yl)-3-cyano-4-(methylthio)-2-oxopyridin-1(2H)-yl)benzenesulfonamide]	30.0 ± 0.25%	–	–	20.0 ± 0.10%	–	25.8 ± 0.5 mm	19.8 ± 1 mm	–	–
CSc1c(-c2nc3ccccc3s2)c(N)n(NS(=O)(=O)c2ccc(C)cc2)c(=O)c1C#N [8b, N-(6-Amino-5-(benzo[d]thiazol-2-yl)-3-cyano-4-(methylthio)-2-oxopyridin-1(2H)-yl)-4-methylbenzenesulfonamide]	33.3 ± 0.25%	30.0 ± 0.15%	36.7 ± 0.30%	26.7 ± 0.25%	20.0 ± 0.20%	19.3 ± 1 mm	10.7 ± 0.5 mm	–	MIC (K. pneumonia (ATCC:4415)): 125 mg/L (≈ 258 µM); MIC (S. aureus (ATCC:6538) [7]): 1000 mg/L (≈ 2070 µM); MIC (S. mutans (ATCC:25175) [8]): 250 mg/L (≈ 517 µM); IC50 [9]: 2.83 µM; inhibition at 0.01 µg/mL [9]: 19.9%; inhibition at 0.1 µg/mL [9]: 40.8%; inhibition at 1 µg/mL [9]: 50.4%; inhibition at 10 µg/mL [9]: 57.7%
CCSc1c(-c2nc3ccccc3s2)c(N)n(NS(=O)(=O)c2ccccc2)c(=O)c1C#N [8c, N-(6-Amino-5-(benzo[d]thiazol-2-yl)-3-cyano-4-(ethylthio)-2-oxopyridin-1(2H)-yl)benzenesulfonamide]	10.0 ± 0.15%	13.3 ± 0.10%	10.0 ± 0.15%	16.7 ± 0.15%	10.0 ± 0.15%	24.5 ± 0.7 mm	21.3 ± 1.1 mm	–	–
CCSc1c(-c2nc3ccccc3s2)c(N)n(NS(=O)(=O)c2ccc(C)cc2)c(=O)c1C#N [8d, N-(6-Amino-5-(benzo[d]thiazol-2-yl)-3-cyano-4-(ethylthio)-2-oxopyridin-1(2H)-yl)-4-methylbenzenesulfonamide]	–	–	–	–	–	29.9 ± 0.6 mm	12.5 ± 1 mm	–	–
Nc1n[nH]c2c(-c3nc4ccccc4s3)c(N)n(NS(=O)(=O)c3ccccc3)c(=O)c12 [9a, N-(3,6-Diamino-7-(benzo[d]thiazol-2-yl)-4-oxo-1H-pyrazolo[4,3-c]pyridin-5(4H)-yl)benzenesulfonamide]	20.0 ± 0.15%	13.3 ± 0.10%	10.0 ± 0.10%	13.3 ± 0.10%	10.0 ± 0.10%	34 ± 1 mm	13.9 ± 0.5 mm	–	diameter of the IZ, S. aureus (ATCC:6538) (S. aureus (ATCC:6538) [5]; 15 mg/mL, 100 μL per well, mm ± SD): 34.0 ± 1.0 mm; MIC (S. aureus (ATCC:6538) [7]): 125 mg/L (≈ 276 µM); MIC (S. mutans (ATCC:25175) [8]): 1000 mg/L (≈ 2210 µM); IC50 [9]: 1.54 µM; inhibition at 0.01 µg/mL [9]: 22.6%; inhibition at 0.1 µg/mL [9]: 33.8%; inhibition at 1 µg/mL [9]: 53.6%; inhibition at 10 µg/mL [9]: 68.4%
Cc1ccc(S(=O)(=O)Nn2c(N)c(-c3nc4ccccc4s3)c3[nH]nc(N)c3c2=O)cc1 [9b, N-(3,6-Diamino-7-(benzo[d]thiazol-2-yl)-4-oxo-1H-pyrazolo[4,3-c]pyridin-5(4H)-yl)-4-methylbenzenesulfonamide]	–	–	–	–	–	–	–	24.3 ± 0.5 mm	diameter of the IZ, E. coli (ATCC:3008) (E. coli (ATCC:3008)): 15.0 ± 0.5 mm
CSc1c(-c2nc3ccccc3[nH]2)c(N)n(NS(=O)(=O)c2ccccc2)c(=O)c1C#N [13a, N-(6-Amino-5-(1H-benzo[d]imidazol-2-yl)-3-cyano-4-(methylthio)-2-oxopyridin-1(2H)-yl)benzenesulfonamide]	20.0 ± 0.30%	20.0 ± 0.10%	13.3 ± 0.10%	20.0 ± 0.15%	10.0 ± 0.10%	30 ± 1 mm	–	22.0 ± 0.5 mm	–
CSc1c(-c2nc3ccccc3[nH]2)c(N)n(NS(=O)(=O)c2ccc(C)cc2)c(=O)c1C#N [13b, N-(6-Amino-5-(1H-benzo[d]imidazol-2-yl)-3-cyano-4-(methylthio)-2-oxopyridin-1(2H)-yl)-4-methylbenzenesulfonamide]	–	–	–	–	–	28.9 ± 0.7 mm	–	21.0 ± 0.1 mm	–
N#Cc1cc(C#N)c(=O)n(NS(=O)(=O)c2ccccc2)c1N [15a, N-(6-Amino-3,5-dicyano-2-oxopyridin-1(2H)-yl)benzenesulfonamide]	–	–	–	–	–	–	–	19.6 ± 2.0 mm	–
Nc1nc2c(ncn2COCCO)c(=O)[nH]1 [acyclovir, reference compound]	–	–	–	–	–	–	–	–	IC50 ([1]; Human alphaherpesvirus 1, Vero): 0.7 mg/L (≈ 3.11 µM); CC50 at 72 h [10]: 2.8 mg/L (≈ 12.4 µM); inhibition at 0.1 µg/mL (Hsp90α; read-out: percentage inhibition of Hsp90α at 0.1 (μg/mL)): 11.2%; inhibition at 10 µg/mL (Hsp90α; read-out: percentage inhibition of Hsp90α at 10 (μg/mL)): 52.3%; inhibition at 100 µg/mL (Hsp90α; read-out: percentage inhibition of Hsp90α at 100 (μg/mL)): 84.1%
CC1(C)S[C@@H]2[C@H](NC(=O)[C@H](N)c3ccccc3)C(=O)N2[C@H]1C(=O)O [ampicillin, reference compound]	–	–	–	–	–	32 ± 0.5 mm	22 ± 0.5 mm	–	MIC (S. aureus (ATCC:6538) [7]): 62.5 mg/L (≈ 179 µM); MIC (S. mutans (ATCC:25175) [8]): 62.5 mg/L (≈ 179 µM)
